Only some compounds are listed: those with a hit (about 1.9% of all), similar ones and a draw of the others.
STEP inh – blocks human striatal-enriched tyrosine phosphatase. P54829. recombinant STEP, OMFP fluorogenic substrate, fluorescence. inhibition, % at 20 µM. 0.25% of 360,000 active. AID 588621;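 active means inhibition at 20 µM, scaled per plate between control wells, above about 37%, limit read from the data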;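 further: 0% = DMSO with enzyme and substrate and 100% = substrate only without enzyme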
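Also added – OMFP at 25 µM · Test system – STEP tyrosine phosphatase · Technique – FITC-channel fluorescence of OMFP product · Schedule – 20 min at room temperature, dark · Evaluation – control-normalized % inhibition with plate pattern correction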
SUMO1 PPI mod – modulators of human SUMO1-mediated protein-protein interactions. AID 602429. 0.33% of 360,000 active. inhibition, % at 20 µM. SUMO1 binding to a labelled peptide, TR-FRET, 1 h; in the data active means inhibition above about 37%
CSN inh – CSN deneddylation inhibition. Q92905. Purified CSN, SCF-Nedd8-OG deneddylation, fluorescence polarization. inhibition, % at 12.5 µM. 0.38% of 360,000 active;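 active means pattern-corrected inhibition above about 35%, with an unprinted fluorescence ratio check between 0.5 and 1.5, limit read from the data, passing the limit was not always enough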;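 further: 0% = enzyme with substrate and 100% = substrate without enzyme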
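Assay system: Purified human Csn5 enzyme expressed in HEK293T cells | Amount: Enzyme 0.24 nM | Measured by: Fluorescence polarization readout | Medium: Tris/NaCl/DTT buffer, pH 7.5 | Compound dosing: One concentration, 12.5 µM, 0.25% DMSO | Times: 90 min incubation of compound, enzyme and substrate at room temperature | Control set: no-enzyme wells high, enzyme-with-substrate wells low | Read-out: % inhibition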
LMPTP block – blocks human LMPTP phosphatase; P24666; recombinant LMPTP-A, OMFP fluorogenic substrate, fluorescence intensity; inhibition, % at 20 µM; 0.22% of 360,000 active;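 active means compounds that cut the enzyme signal by at least half of the control window in the single-dose screen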;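 further: plate controls were DMSO wells with enzyme plus substrate for no effect and substrate without enzyme for full effect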
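Test system: LMPTP-A phosphatase enzyme. Amount: LMPTP-A at 0.625 nM final in the reaction. Reagent: OMFP substrate, 400 µM final. Times: 50 min at room temperature. Signal: endpoint fluorescence intensity from OMFP dephosphorylation. Read-out basis: % inhibition. Benchmarks: no-enzyme and uninhibited controls.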
DNMT1 inh – DNMT1 (human) enzyme inhibition. P26358. DNMT1 molecular beacon, Hinp1I cleavage, fluorescence. inhibition (reported as % activation of signal), % at 10 µM. 0.83% of 360,000 active; in the data active means inhibition above about 50%
Target sequence (P26358 504-1616 limits assumed): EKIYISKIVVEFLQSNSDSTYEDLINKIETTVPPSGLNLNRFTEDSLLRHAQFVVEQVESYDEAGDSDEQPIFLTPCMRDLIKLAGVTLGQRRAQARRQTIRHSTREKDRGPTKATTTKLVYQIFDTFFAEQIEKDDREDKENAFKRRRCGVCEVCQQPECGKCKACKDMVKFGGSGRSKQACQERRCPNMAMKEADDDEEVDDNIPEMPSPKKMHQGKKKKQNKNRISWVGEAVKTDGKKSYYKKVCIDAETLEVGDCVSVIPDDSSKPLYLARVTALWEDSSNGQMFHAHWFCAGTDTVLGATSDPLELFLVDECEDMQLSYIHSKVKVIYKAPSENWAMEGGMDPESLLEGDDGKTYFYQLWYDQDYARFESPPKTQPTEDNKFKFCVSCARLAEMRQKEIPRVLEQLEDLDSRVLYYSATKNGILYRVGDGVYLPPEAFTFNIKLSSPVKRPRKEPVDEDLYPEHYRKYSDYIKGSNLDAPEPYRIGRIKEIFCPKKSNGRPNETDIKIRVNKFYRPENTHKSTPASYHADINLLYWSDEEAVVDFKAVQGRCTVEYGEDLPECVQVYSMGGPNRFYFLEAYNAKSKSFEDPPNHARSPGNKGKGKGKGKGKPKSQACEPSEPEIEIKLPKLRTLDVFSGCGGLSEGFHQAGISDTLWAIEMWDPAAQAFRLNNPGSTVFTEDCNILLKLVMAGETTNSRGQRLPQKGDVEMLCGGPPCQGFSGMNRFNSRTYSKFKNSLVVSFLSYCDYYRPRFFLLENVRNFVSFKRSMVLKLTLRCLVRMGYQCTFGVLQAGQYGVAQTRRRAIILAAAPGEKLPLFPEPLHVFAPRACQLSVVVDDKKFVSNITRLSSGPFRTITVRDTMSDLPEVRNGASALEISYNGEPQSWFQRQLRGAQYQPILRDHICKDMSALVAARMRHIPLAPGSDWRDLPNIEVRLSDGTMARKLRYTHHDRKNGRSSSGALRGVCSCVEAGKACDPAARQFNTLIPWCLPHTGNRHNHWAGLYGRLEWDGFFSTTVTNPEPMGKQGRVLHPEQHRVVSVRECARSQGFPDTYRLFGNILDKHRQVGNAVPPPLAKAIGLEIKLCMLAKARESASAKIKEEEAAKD
Scp1 inh – Scp-1 (human) phosphatase inhibition | AID 493091 | Recombinant Scp1, phosphopeptide, malachite green phosphate absorbance | inhibition, % at 20 µM | 0.88% of 340,000 active;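 active means inhibition above about 50% at 20 µM, limit read from the data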;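 further: plate controls were DMSO wells with enzyme for no effect and wells lacking enzyme for full effect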
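Assay system: SCP-1 catalytic fragment, aa 76-261 | Buffer or medium: Tris acetate buffer pH 5.5 with MgCl2 and Tween-20 | Compound: One concentration, 20 µM, with 1.0% DMSO | Also added: Phospho 17-mer peptide substrate | Signal: Absorbance at 630 nm | Incubation: 45 min enzyme reaction at room temperature | Measure: % inhibition of SCP-1 phosphate liberation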
Scp-1 conf – Scp-1 (human) inhibition, single-dose confirmed; 61% of 2,500 active; shares compounds with Scp1 inh; inhibition, % at 20 µM; recombinant SCP-1 catalytic domain, phosphate release, malachite green absorbance;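 further: plate controls were DMSO with enzyme for no effect and buffer wells lacking enzyme for full effect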
MG interference – interferes with malachite green readout, flagging false Scp-1 hits; shares compounds with Scp1 inh; apparent inhibition (interference), % at 20 µM; 2,500 tested, under 10 active; Colorimetric interference counterscreen, malachite green absorbance 630 nm; AID 540313;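 further: compounds added after enzyme reaction finished so only phosphate colour detection is probed; plate controls were DMSO wells with completed Scp-1 reaction for no effect and substrate wells lacking enzyme for full effect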
Scp1 DSF – Scp-1 (human) binding by thermal shift; 25% of 1,500 active; thermal shift relative to vanadate control, % at 40 µM; Recombinant SCP1, Sypro Orange thermal shift Tm; AID 540329; shares compounds with Scp1 inh;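 active means substances whose mean melting-temperature shift, as a percentage of the reference inhibitor's shift, reaches about 5.3%, limit read from the data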;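 further: 0% = Tm of DMSO wells and 100% = Tm with sodium orthovanadate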
DNMT1 inh conf – DNMT1 inhibition confirmation, single concentration. shares compounds with DNMT1 inh. DNMT1 molecular beacon HinP1I cleavage, fluorescence. inhibition, % at 10 µM. 8% of 2,300 active;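 active means average inhibition of at least 30% in the single-concentration confirmation test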
Beacon interf – beacon fluorescence artifact counter-screen | shares compounds with DNMT1 inh | activation (fluorescence interference), % at 10 µM | DNMT1 molecular beacon spectral interference counterscreen, fluorescence 485/520 | AID 602387 | 1% of 2,300 active;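 active means activation of at least 30% at 10 µM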;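 further: DNMT1 catalytic domain with a HinP1I cleavage step and a FAM/dabcyl DNA beacon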
STEP conf – confirmation of human STEP phosphatase inhibitors. shares compounds with STEP inh. recombinant STEP, OMFP fluorogenic substrate, fluorescence. inhibition, % at 20 µM. 32% of 520 active; call rule not given here;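 further: 0% = enzyme with substrate plus DMSO and 100% = substrate without enzyme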
The depositor's hits bear a star; x = no result given.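 How the source made its calls, unless noted: active means inhibition of at least 30% at 20 µM; inactive means the rest.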

SMILES	STEP inh	SUMO1 PPI mod	CSN inh	LMPTP block	DNMT1 inh	Scp1 inh	Scp-1 conf	MG interference	Scp1 DSF	DNMT1 inh conf	Beacon interf	others
C=CCn1c(SCC(=O)N2CCOCC2)nc2scc(-c3ccco3)c2c1=O	22	21	17	9	77*	73*	26	-8	x	3	0
O=C(N/N=C/c1ccncc1)c1cccs1	0	-9	-5	-2	0	-10	x	x	x	x	x
CCCNC(=O)OCc1cccnc1Sc1ccc(C)cc1	0	-2	-15	-1	2	-3	x	x	x	x	x
Cc1ccc(C)c(NC(=O)CN(C)C(=O)c2ccc(S(=O)(=O)N(C)c3ccccc3)cc2)c1	-2	-1	-1	0	0	-2	x	x	x	x	x
COc1ccc2c(c1)C(=NNC(=O)c1ccccn1)c1cc(OC)ccc1-2	31	10	11	29	88*	81*	62*	-13	0	2	-3
CCOc1ccc(C(=O)Nc2ccc(NC(=O)c3ccccc3)c(C)c2)cc1[N+](=O)[O-]	44*	11	3	5	29	78*	59*	-18	-19	x	x	STEP conf=-6
CCOc1ccc(CCNC(=O)C2CC(C)=CCC2C(=O)O)cc1OCC (stereo not drawn)	19	56*	5	-1	53*	87*	58*	-14	-19	3	3
Cc1ccc(NC(=O)CN2C(=O)S/C(=C\c3cccn3-c3cccc(C(=O)O)c3)C2=O)cc1C	42*	-4	27	46	30	79*	80*	-7	11*	x	x	STEP conf=3
Cc1ccc(S(=O)(=O)N2CCCN(C(=O)CNC(=O)c3cccc(C)c3)CC2)cc1	1	-2	2	-1	-1	-1	x	x	x	x	x
CCN(CC)C(=O)C1=C(C)N(CCCOC)C(=O)C(CC(=O)NC(c2ccccc2)c2ccccc2)C1 (stereo not drawn)	4	-2	1	-2	3	x	x	x	x	x	x
COc1cccc(Nc2nn3c(=O)c4ccccc4nc3s2)c1	82*	-8	9	18	19	60*	58*	-2	6.1*	x	x	STEP conf=47*
O=C1CCCN1CCCNC(=S)Nc1cccc2ccccc12	55*	-1	-3	2	-11	5	-16	-18	x	x	x	STEP conf=6
Cn1c(NC(=O)CCC2CCCCC2)cc(=O)n(C)c1=O	0	9	7	1	-1	-9	-13	-13	x	x	x
C[C@H](CO)N1C[C@H](C)[C@@H](CN(C)C(=O)Nc2ccc(C(F)(F)F)cc2)Oc2ccc(NC(=O)c3ccncc3)cc2C1=O	52*	19	0	64*	92*	77*	-12	-21	x	1	-1	STEP conf=12
Cc1ccc(C(=O)OCC(=O)NCc2ccccc2)s1	0	2	-3	0	2	x	x	x	x	x	x
CCCCC(=O)Nc1ccc(C(=O)NNC(=O)c2ccc(C)c(Br)c2)cc1	74*	26	13	78*	81*	102*	71*	-27	-12	4	0	STEP conf=40*
CCc1nnc(NC(=O)c2cc(-c3ccco3)nc3ccccc23)s1	10	51*	47	45	92*	65*	45*	-15	8.5*	23	-1
Cc1c(CC(=O)O)c(=O)oc2c(C)c(OCc3ccc(F)cc3Cl)ccc12	98*	84*	53*	85*	-1	64*	68*	-19	-26	x	x	STEP conf=62*
CCOC(=O)c1c(C)[nH]c(C(=O)OCC(=O)Nc2ccc(OC)c(Cl)c2)c1C	0	1	3	1	28	2	x	x	x	x	x
Cc1ccc2nc(/C(C#N)=C\c3ccc(Oc4ccc(C(F)(F)F)cc4[N+](=O)[O-])cc3)[nH]c2c1	12	-5	9	13	81*	97*	87*	2	5.6*	1	-2
COc1ccc(NC(=O)/C(C#N)=C/c2ccc(Br)o2)cc1	6	1	11	23	99*	77*	56*	-14	5.5*	1	1
COc1ccc(-c2c3c(cc4ncn(Cc5ccccc5)c24)COC3=O)cc1	6	-6	3	0	-3	-5	x	x	x	x	x
O=C(c1c[nH]c2ccccc12)C(Cl)c1ccccc1 (stereo not drawn)	-3	2	4	0	0	-17	x	x	x	x	x
COCCOC(=O)/C(=C/c1ccc(OC(=O)c2ccccc2)cc1)C(C)=O	2	14	3	-1	25	-5	x	x	x	x	x
COc1ccc(-c2c(-c3ccccc3OC)sc3ccccc23)cc1OC	-2	-5	5	2	-10	-14	x	x	x	x	x
SMILES	STEP inh	SUMO1 PPI mod	CSN inh	LMPTP block	DNMT1 inh	Scp1 inh	Scp-1 conf	MG interference	Scp1 DSF	DNMT1 inh conf	Beacon interf	others
O=C(O)CSc1sc(=S)sc1SCC(=O)O	58*	-12	2	1	-2	76*	10	-11	x	x	x	STEP conf=14
COc1ccc(/C=C\C(=O)CC(O)(c2ccccc2)C(F)(F)F)cc1 (stereo not drawn)	-2	-5	8	1	1	-12	x	x	x	x	x
O=[N+]([O-])c1ccc(C=NNC(=S)NN=Cc2ccc([N+](=O)[O-])cc2)cc1	96*	92*	16	75*	88*	88*	55*	-14	12*	1	-12	STEP conf=8
CC(C)Nc1ncnc2c1ncn2[C@H]1CN(Cc2ccc(F)cc2)C[C@@H](CO)O1	-2	-7	8	-1	1	x	x	x	x	x	x
NS(=O)(=O)c1cc(C(=O)OCC(=O)Nc2ccc3[nH]c(=O)[nH]c3c2)ccc1Cl	0	25	3	-1	-2	-1	x	x	x	x	x
O=C1Nc2ccc3sc4ccccc4c3c2C1=O	96*	55*	-3	77*	24	93*	79*	-9	8.0*	x	x	STEP conf=53*
CCOc1cc2c(cc1/C=C(/C#N)c1ccc(C(=O)O)cc1)OCO2	-2	-7	6	-1	0	5	x	x	x	x	x

Screens from PubChem BioAssay.
